# Screens (PubChem BioAssay)
# Ab BasE inh: blocks the Acinetobacter baumannii siderophore enzyme BasE | purified BasE, fluorescence polarization binding displacement | inhibition, % (no concentration beside the values) | 84,000 compounds, 0.1% hits | AID 485350; in the data active = inhibition above about 25%, passing the limit was not always enough;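 note: 0% = negative plate control signal and 100% = positive plate control signal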
# KSHV LANA nucl: LANA-nucleosome interaction inhibition; 51,000 compounds, 0.3% hits; FITC-LANA1-23 / chicken nucleosome fluorescence polarization; hits give low values; z-score (concentration not given with the values);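 active = both repeat wells score below -2 in polarization z-score versus plate sample wells, excluding overly bright wells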
#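 test system = FITC-LANA peptide and chicken nucleosomes | amount = 240 nM purified chicken nucleosomes (480 nM peptide binding sites), final | reagent = 50 nM FITC-LANA1-23 probe | medium = TEN-BT buffer, pH 7.5 | doses = single compound addition by pin transfer, 100 nL per well | timing = 10–45 min, room temperature | detection = fluorescence polarization | repeats = duplicate plates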
# The depositor's hits bear a star; . = no result shown. Rows were chosen to be rich in hits. Some 0.3% of all compounds tested hit in one or more screens of this group.
SMILES,Ab BasE inh,KSHV LANA nucl
O=C(c1ccc2c(c1)OCO2)N1CCN(C2c3ccccc3-c3ccccc32)CC1,3.0,-2.33*
c1ccc2oc(-c3nn4c(Cn5nnc6ccccc65)nnc4s3)cc2c1,1.9,0.601
NC(=O)c1ccsc1NC(=O)CSc1ccccc1,-1.5,0.266
c1ccc(-c2nnc(OCC3CCCO3)c3ccccc23)cc1 (stereo not drawn),27.5*,.
O=c1c2ccccc2ncn1CCOc1ccc(Br)cc1,0.6,.
CCC(Sc1nc2ncccc2o1)C(=O)NCCc1ccccc1 (stereo not drawn),2.0,-0.0175
CCCCC/C=C\C/C=C\CCCCCCCC(=O)O[C@@H](CO)COC(=O)CCCCCCCCCCCCCCCCC,-2.5,-0.105
C=CCNC(=O)c1cc2cc(Cl)ccc2o1,1.5,0.124
N=C1/C(=C\c2cn(CCOc3ccccc3Cl)c3ccccc23)C(=O)N=C2SC=NN12,-18.5,-3.43*
CN(C)c1ccc2nc3ccc(=[N+](C)C)cc-3sc2c1,.,-2.36*
CCCCOC(=O)C1COc2ccccc2O1 (stereo not drawn),3.5,.
O=C(CSc1nnc(C2COc3ccccc3O2)n1-c1ccccc1)Nc1ccc2c(c1)OCCO2 (stereo not drawn),-0.5,.
CC(=O)N(C(C)=O)N1C(=O)c2cccc3c(N4CCOCC4)ccc(c23)C1=O,17.0,.
COc1ncnc(Cl)c1N,-1.0,0.219
N#Cc1ccsc1/N=C/c1ccccc1,.,-0.415
Cc1c(CSC(=N)N)c(C)c(CSC(=N)N)c(C)c1CSC(=N)N,-2.6,-2.87*
CC(C)n1c(O)c(N=NC(=O)c2cccc(S(=O)(=O)N3CCCC3)c2)c2ccccc21,1.2,.
COC(=O)c1cnn(-c2c(Cl)cccc2Cl)c1C=C(C#N)C#N,3.5,-0.881
O=C(CCSc1ccc(Cl)cc1)N1CCN(c2ccc(O)cc2)CC1,-0.7,.
O=c1cc(-c2ccc(O)c(O)c2)oc2cc(O)cc(O)c12,2.0,-0.199
Cc1ccc(Cc2nc(-c3ccc(Cl)cc3)cs2)cc1,5.9,.
